According to ChEMBL document CHEMBL1157575, “Antitumor agents. 272. Structure-activity relationships and in vivo selective anti-breast cancer activity of novel neo-tanshinlactone analogues” (J Med Chem, 2010):
Converted amounts (≈) assume the structure as drawn.

What was measured:
SK-BR-3 = assay: Growth inhibition of human SK-BR-3 cells after 72 hrs by SRB assay; assay type: functional; conditions: SK-BR-3, 72 h, read-out: ED50 (the source's name)
Method in brief: (§1)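 SRB assay. Cells were grown in RPMI-1640 with 10% FBS at 37 °C and 5% CO2, then seeded in 96-well plates. Compound was added from DMSO stock, followed by 72 h incubation. Cells were fixed with 10% TCA, stained with 0.4% SRB, solubilized in 10 mM Tris base, and read at 515 nm. ED50 is the concentration giving 50% reduction of net protein increase versus control; mean of at least three independent determinations.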

MCF7 = assay: Growth inhibition of human MCF7 cells after 72 hrs by SRB assay; assay type: functional; conditions: MCF7, 72 h, read-out: ED50 (the source's name); method in brief: as §1
ZR-75-1 [1] = assay: Growth inhibition of human ZR-75-1 cells after 72 hrs by SRB assay; assay type: functional; conditions: ZR-75-1, 72 h, read-out: ED50 (the source's name); method in brief: as §1
A549 = assay: Cytotoxicity against human A549 cells after 72 hrs by SRB assay; assay type: functional; conditions: A549, 72 h, read-out: ED50 (the source's name)
ZR-75-1 [2] = assay: Antitumor activity against human ZR-75-1 cells xenografted in athymic nude mouse SCID assessed as tumor growth delay at 10 mg/kg, ip administered in QOD schedule; assay type: functional; conditions: route intraperitoneal
Method in brief: (§2)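 Female SCID mice, 5 weeks old, 20-24 g, implanted s.c. in the right flank with 1 × 10^7 ZR-75-1 cells in PBS. Tumors were caliper-measured, with volume = w² × l/2. Dosing was i.p. in vehicle (4% benzyl alcohol/6% cremophor/90% D5W); vehicle controls were given qod to end. TTE is the mean time to endpoint. %TGD = (T−C)/C × 100. Logrank test, P ≤ 0.05.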

MDA-MB-231 = assay: Growth inhibition of human MDA-MB-231 cells after 72 hrs by SRB assay; assay type: functional; conditions: MDA-MB-231, 72 h, read-out: ED50 (the source's name); method in brief: as §1
[3] = Cytotoxicity against human MCF10A cells after 72 hrs by MTT assay; assay type: cell-based, MCF-10A; conditions: read-out: ED50
Method in brief: (§3)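 MTT assay. Cells were seeded at 5000/well in recommended growth medium and incubated overnight. Compound was added in DMSO, followed by 72 h at 37 °C in 5% CO2. MTT reagent was added for 2 h and formazan was read at OD 570 nm. Values were interpolated ED50; data are from replicates in a single experiment.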

[4] = target: Tyrosine-protein kinase ABL1 (Mus musculus) (UniProt P00520); assay: Inhibition of mouse recombinant ABL expressed in Escherichia coli at 10 uM
Tyrosine-protein kinase ABL1 (Mus musculus), sequence (P00520 whole entry): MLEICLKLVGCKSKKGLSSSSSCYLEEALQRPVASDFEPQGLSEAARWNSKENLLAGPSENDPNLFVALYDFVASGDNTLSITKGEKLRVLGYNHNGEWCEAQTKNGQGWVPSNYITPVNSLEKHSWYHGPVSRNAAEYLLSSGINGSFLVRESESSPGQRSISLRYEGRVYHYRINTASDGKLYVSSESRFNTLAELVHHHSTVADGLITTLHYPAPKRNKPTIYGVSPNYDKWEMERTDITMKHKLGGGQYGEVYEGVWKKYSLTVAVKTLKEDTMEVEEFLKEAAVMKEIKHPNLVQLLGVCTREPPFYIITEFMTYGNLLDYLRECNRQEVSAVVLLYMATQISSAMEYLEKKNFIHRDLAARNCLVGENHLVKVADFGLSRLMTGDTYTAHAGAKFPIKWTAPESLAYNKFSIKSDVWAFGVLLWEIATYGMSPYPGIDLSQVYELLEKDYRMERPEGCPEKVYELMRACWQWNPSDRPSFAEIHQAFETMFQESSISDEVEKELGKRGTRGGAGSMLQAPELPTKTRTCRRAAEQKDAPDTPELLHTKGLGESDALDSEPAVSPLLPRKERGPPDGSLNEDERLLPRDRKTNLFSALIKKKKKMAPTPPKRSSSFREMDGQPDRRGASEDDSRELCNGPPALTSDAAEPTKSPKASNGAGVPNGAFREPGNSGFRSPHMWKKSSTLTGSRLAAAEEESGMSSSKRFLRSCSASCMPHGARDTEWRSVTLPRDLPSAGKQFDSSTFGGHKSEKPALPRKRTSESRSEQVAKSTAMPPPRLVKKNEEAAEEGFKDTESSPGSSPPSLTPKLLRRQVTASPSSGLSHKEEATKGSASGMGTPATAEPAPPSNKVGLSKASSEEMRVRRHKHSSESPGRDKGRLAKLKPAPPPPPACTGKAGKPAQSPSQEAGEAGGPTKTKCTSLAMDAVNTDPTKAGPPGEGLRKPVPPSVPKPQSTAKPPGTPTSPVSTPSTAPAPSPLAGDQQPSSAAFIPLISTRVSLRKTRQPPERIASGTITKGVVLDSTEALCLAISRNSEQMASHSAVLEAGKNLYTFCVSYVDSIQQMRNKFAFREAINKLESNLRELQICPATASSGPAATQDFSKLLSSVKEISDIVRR

[5] = target: Casein kinase II subunit alpha (Homo sapiens) (UniProt P68400); assay: Inhibition of human recombinant CK2alpha1 expressed in Sf9 cells at 10 uM
Casein kinase II subunit alpha (Homo sapiens), sequence (P68400 whole entry, looked up): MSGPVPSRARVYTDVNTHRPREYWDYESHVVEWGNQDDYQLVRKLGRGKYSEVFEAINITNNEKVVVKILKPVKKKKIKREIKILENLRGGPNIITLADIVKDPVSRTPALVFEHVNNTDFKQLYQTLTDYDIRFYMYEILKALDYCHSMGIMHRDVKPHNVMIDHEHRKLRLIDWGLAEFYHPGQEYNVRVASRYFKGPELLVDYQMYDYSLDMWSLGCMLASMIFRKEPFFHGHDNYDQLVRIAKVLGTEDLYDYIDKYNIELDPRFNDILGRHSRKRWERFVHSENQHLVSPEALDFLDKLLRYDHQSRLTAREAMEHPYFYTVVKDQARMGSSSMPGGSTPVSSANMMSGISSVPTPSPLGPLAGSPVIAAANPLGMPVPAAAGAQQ

ZR-75-1 [6] = assay: Antitumor activity against human ZR-75-1 cells xenografted in athymic nude mouse SCID assessed as mean time to end point at 10 mg/kg, ip administered in QOD schedule; assay type: functional; conditions: route intraperitoneal; method in brief: as §2
[7] = Cytotoxicity against human 184A1 cells after 72 hrs by MTT assay; assay type: cell-based; conditions: read-out: ED50; method in brief: as §3
[8] = target: RAC-alpha serine/threonine-protein kinase (Homo sapiens) (UniProt P31749); assay: Inhibition of human recombinant AKT1 expressed in Sf21 cells at 10 uM
RAC-alpha serine/threonine-protein kinase (Homo sapiens), sequence (P31749 whole entry): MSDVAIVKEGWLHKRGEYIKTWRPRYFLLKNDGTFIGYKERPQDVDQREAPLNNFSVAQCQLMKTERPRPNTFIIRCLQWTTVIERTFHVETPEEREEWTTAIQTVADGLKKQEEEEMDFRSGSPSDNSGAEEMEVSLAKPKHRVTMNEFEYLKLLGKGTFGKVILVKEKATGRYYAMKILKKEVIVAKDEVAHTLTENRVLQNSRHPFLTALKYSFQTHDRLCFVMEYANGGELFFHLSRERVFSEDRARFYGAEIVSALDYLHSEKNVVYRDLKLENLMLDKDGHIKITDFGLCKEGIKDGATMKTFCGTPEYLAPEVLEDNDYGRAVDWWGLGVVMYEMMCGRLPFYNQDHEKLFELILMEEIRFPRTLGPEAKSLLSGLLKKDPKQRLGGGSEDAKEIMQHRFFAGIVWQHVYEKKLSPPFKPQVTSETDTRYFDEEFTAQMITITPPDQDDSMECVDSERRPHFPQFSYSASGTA

DU-145 = assay: Cytotoxicity against human DU145 cells after 72 hrs by SRB assay; assay type: functional; conditions: DU-145, 72 h, read-out: ED50 (the source's name)
KB = assay: Cytotoxicity against human KB cells after 72 hrs by SRB assay; assay type: functional; conditions: read-out: ED50 (the source's name); method in brief: as §1
[9] = Cytotoxicity against human KBVIN cells after 72 hrs by SRB assay; assay type: functional; conditions: read-out: ED50 (the source's name); method in brief: as §1
ZR-75-1 [10] = assay: Selectivity for ED50 for human ZR-75-1 to ED50 for human SK-BR-3; assay type: functional
Method in brief: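 SRB growth assay: ZR-75-1 and SK-BR-3 cells in RPMI-1640 with 10% FBS at 37 °C under 5% CO2, seeded in 96-well plates, compound added from DMSO stock, 72 h exposure, TCA fixation, SRB staining, absorbance at 515 nm. ED50 is 50% reduction of net protein increase, averaged from ≥3 independent runs; ratio of ZR-75-1 to SK-BR-3 ED50.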

ZR-75-1 [11] = assay: Antitumor activity against human ZR-75-1 cells xenografted in athymic nude mouse SCID assessed as tumor growth delay at 20 mg/kg, ip administered in Q4D X 5 schedule; assay type: functional; conditions: route intraperitoneal; method in brief: as §2
ZR-75-1 [12] = assay: Antitumor activity against human ZR-75-1 cells xenografted in athymic nude mouse SCID assessed as mean time to end point at 20 mg/kg, ip administered in Q4D X 5 schedule; assay type: functional; conditions: route intraperitoneal; method in brief: as §2

Compound | EC50 (SK-BR-3) | EC50 (MCF7) | EC50 (ZR-75-1 [1]) | further results
Cc1coc2c1c(=O)oc1c3cccc(O)c3ccc21 | 5 µg/mL (≈ 18.8 µM) | 15 µg/mL (≈ 56.3 µM) |  | 
CCc1cccc2c1ccc1c3occ(C)c3c(=S)oc21 | 16 µg/mL (≈ 54.4 µM) | > 20 µg/mL |  | 
Cc1coc2c1c(=O)oc1c3cccc(OCCN(C)C)c3ccc21 | 5.8 µg/mL (≈ 17.2 µM) | 5 µg/mL (≈ 14.8 µM) |  | 
CC(=O)Oc1cccc2c1ccc1c3occ(C)c3c(=O)oc21 | 5.7 µg/mL (≈ 18.5 µM) | 6 µg/mL (≈ 19.5 µM) |  | 
Cc1coc2c1c(=O)oc1c3ccccc3ccc21 | 1 µg/mL (≈ 4 µM) | 4 µg/mL (≈ 16 µM) | 4 µg/mL (≈ 16 µM) | 
CCc1cccc2c1ccc1c3occ(C)c3c(=O)oc21 | 0.1 µg/mL (≈ 0.359 µM) | 0.2 µg/mL (≈ 0.719 µM) | 0.1 µg/mL (≈ 0.359 µM) | EC50 (A549): 11 µg/mL (≈ 39.5 µM); Activity (ZR-75-1 [2]): 95%; EC50 (MDA-MB-231): 8.8 µg/mL (≈ 31.6 µM); CC50 at 72 h [3]: 2.7 µg/mL (≈ 9.7 µM); inhibition [4]: 93%; inhibition [5]: 99%; Activity (ZR-75-1 [6]): 29.5 days; CC50 at 72 h [7]: 4.4 µg/mL (≈ 15.8 µM); inhibition [8]: 93%; EC50 (DU-145): 16 µg/mL (≈ 57.5 µM); EC50 (KB): 13 µg/mL (≈ 46.7 µM)
Cc1coc2c1c(=O)oc1c3ccccc3n(C)c(=O)c21 | 12 µg/mL (≈ 42.7 µM) | 11 µg/mL (≈ 39.1 µM) |  | 
Cc1coc2c1c(=O)sc1c3ccccc3ccc21 | 12 µg/mL (≈ 45.1 µM) | > 20 µg/mL |  | 
Cc1coc2c1c(=O)oc1c3cccc(C(C)Br)c3ccc21 (stereo not given) | 0.1 µg/mL (≈ 0.28 µM) |  | 0.1 µg/mL (≈ 0.28 µM) | EC50 (A549): > 20 µg/mL; EC50 (MDA-MB-231): 14 µg/mL (≈ 39.2 µM); EC50 [9]: > 20 µg/mL; EC50 (DU-145): 18 µg/mL (≈ 50.4 µM); EC50 (KB): 13 µg/mL (≈ 36.4 µM)
Cc1coc2c1c(=O)oc1c3cccc(C(C)C)c3ccc21 | 2 µg/mL (≈ 6.84 µM) | 1.4 µg/mL (≈ 4.79 µM) | 0.2 µg/mL (≈ 0.684 µM) | EC50 (MDA-MB-231): > 10 µg/mL; EC50 [9]: 7.3 µg/mL (≈ 25 µM); Ratio ED50 (ZR-75-1 [10]): 10; EC50 (KB): 11 µg/mL (≈ 37.6 µM)
COc1ccc(-c2coc3c2c(=O)oc2c4ccccc4ccc32)cc1 | 5.8 µg/mL (≈ 16.9 µM) |  |  | 
Cc1coc2c1c(=S)oc1c3ccccc3ccc21 | > 20 µg/mL | > 20 µg/mL |  | 
CCOc1cccc2c1ccc1c3occ(C)c3c(=O)oc21 | 2.5 µg/mL (≈ 8.49 µM) | > 20 µg/mL | 1.9 µg/mL (≈ 6.46 µM) | EC50 (A549): 3.5 µg/mL (≈ 11.9 µM); EC50 (MDA-MB-231): 9.8 µg/mL (≈ 33.3 µM); EC50 [9]: 5.3 µg/mL (≈ 18 µM); EC50 (DU-145): 4.7 µg/mL (≈ 16 µM); EC50 (KB): 3.7 µg/mL (≈ 12.6 µM)
CC(=O)O[C@H]1C(=O)[C@@]2(C)[C@H]([C@H](OC(=O)c3ccccc3)[C@]3(O)C[C@H](OC(=O)[C@H](O)[C@@H](NC(=O)c4ccccc4)c4ccccc4)C(C)=C1C3(C)C)[C@]1(OC(C)=O)CO[C@@H]1C[C@@H]2O [PACLITAXEL] |  |  |  | Activity (ZR-75-1 [11]): 132%; Activity (ZR-75-1 [12]): 35 days
CCCn1c(=O)c2c3occ(C)c3c(=O)oc2c2ccccc21 | 15 µg/mL (≈ 48.5 µM) | > 20 µg/mL |  | 
CCc1cccc2c1ccc1c3oc(C)c(C)c3c(=O)oc21 | 9.8 µg/mL (≈ 33.5 µM) | 8 µg/mL (≈ 27.4 µM) |  | 
